# High-throughput results (PubChem)
# GSTO1 inh: counter-screen for RBBP9 inhibitors: inhibitors of human GSTO1; AID 1974; P78417; actives 1.1% (n = 300,000); recombinant GSTO1, activity-based probe fluorescence polarization; inhibition, % at 5.96 µM;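 active = inhibition above the campaign mean inhibition plus 3 SD, cut at about 35% in these data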;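 also: 0% = GSTO1-1 with DMSO and 100% = wells lacking GSTO1-1 enzyme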
# Target sequence (P78417 whole entry, looked up): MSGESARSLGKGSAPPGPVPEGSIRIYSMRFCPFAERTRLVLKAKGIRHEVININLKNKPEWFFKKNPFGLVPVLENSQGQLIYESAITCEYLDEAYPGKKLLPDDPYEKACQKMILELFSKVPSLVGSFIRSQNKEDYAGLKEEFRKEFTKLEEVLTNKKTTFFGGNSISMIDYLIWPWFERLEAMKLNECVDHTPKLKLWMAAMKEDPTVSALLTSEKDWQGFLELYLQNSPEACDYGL
# E coli Lon inh: inhibits E. coli Lon protease; inhibition, % at 7.94 µM; actives 0.42% (n = 360,000); purified E. coli Lon protease, fluorescence polarization; P0A9M0; AID 602123; in the data active = inhibition above about 13%, passing the limit was not always enough;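 also: 0% = enzyme with probe and DMSO and 100% = no enzyme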
# PRMT1 FP inh: inhibitors of human PRMT1 | Q99873 | recombinant PRMT1, activity-based probe fluorescence polarization | inhibition, % at 2.79 µM | actives 1.3% (n = 370,000);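 active = inhibition above about 21% made by adding two undisclosed values, limit read from the data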
# Target sequence (Q99873 whole entry, looked up): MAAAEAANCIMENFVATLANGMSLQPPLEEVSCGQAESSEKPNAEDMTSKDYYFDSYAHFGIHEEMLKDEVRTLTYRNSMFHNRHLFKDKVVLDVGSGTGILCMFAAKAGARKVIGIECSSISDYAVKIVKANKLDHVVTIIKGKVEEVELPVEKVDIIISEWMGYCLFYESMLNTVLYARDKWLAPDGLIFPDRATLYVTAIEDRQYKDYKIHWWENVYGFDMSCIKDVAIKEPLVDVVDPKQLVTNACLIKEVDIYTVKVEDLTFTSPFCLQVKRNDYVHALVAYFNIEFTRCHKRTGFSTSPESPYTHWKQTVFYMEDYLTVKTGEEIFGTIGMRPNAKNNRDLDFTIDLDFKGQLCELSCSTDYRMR
# TDP2 absorb: blocks human TDP2 phosphodiesterase activity | O95551 | recombinant TDP2, T5PNP hydrolysis, p-nitrophenol absorbance 415 nm | inhibition, % at 12.8 µM | actives 0.34% (n = 370,000);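 active = inhibition above the mean of all tested compounds plus 3 SD, set per campaign, cut at about 25% in these data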;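 also: 0% = DMSO with enzyme and 100% = buffer with substrate but no TDP2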
#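 System: recombinant human TDP2 / Amount: 120 nM TDP2 per well / Also added: 5 mM T5PNP chromogenic substrate / Doses: 12.8 µM single point, 1% DMSO / Incubation: 2 h at 37 °C / Detection: p-Nitrophenol epi absorbance / Evaluation: % inhibition relative to enzyme-containing and enzyme-free wells / Repeats: singlicate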
# PAD4 inh: inhibitors of human PAD4 | Q9UM07 | recombinant PAD4, RCA probe fluorescence polarization | inhibition, % at 6.36 µM | actives 0.41% (n = 330,000);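 active = percent inhibition above a cutoff equal to the mean of all tested compounds plus 3 SD, cut at about 15% in these data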;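 also: 0% = PAD4 with RCA probe and DMSO and 100% = probe without PAD4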
# Numbers without * were called inactive; . = no result shown; ! = not active in a repeat. The list is not random: actives were taken first. Their share in the collection is about 2.5%.
SMILES,GSTO1 inh,E coli Lon inh,PRMT1 FP inh,TDP2 absorb,PAD4 inh
COc1ccccc1/C=C\C=N\n1c(-c2ccc(Cl)cc2Cl)n[nH]c1=S,-1,-2,22*,-2,1
COc1ccc(OC)c(NC(=O)CCCc2ccccc2)c1,5,-8,22*,-5,2
O=C1c2c(O)ccc(O)c2C(=O)c2c(NCCNCCO)ccc(NCCNCCO)c21,4,12,4,6,-3
CC1=NN(c2ccccc2)C(=O)/C1=C/c1ccc[nH]1,2,-6,0,-2,1
CN(Cc1ccc(Cl)cc1)C(=O)CCl,86*,-2,0,5,-2
CCCc1cc(=O)[nH]c(SCC(=O)c2ccc(S(=O)(=O)N3CCCC3)cc2)n1,37*,3,22*,12,-1
O=C(NNc1nc2cc3c(cc2s1)OCO3)c1ccc(F)cc1,3,-9,23*,1,2
CCOc1ccc(S(=O)(=O)N(C(=O)c2ccco2)c2cc3sc(=O)oc3c3ccccc23)cc1,37*,4,93*,1,12
Cc1nc2sc(C(c3ccco3)N3CCN(C(c4ccccc4)c4ccccc4)CC3)c(O)n2n1 (stereo unspecified),2,-3,24*,13,-1
O=C1CC(N2CCOCC2)C(=O)N1c1cccc(Cl)c1 (stereo unspecified),1,10,10,7,-6
CC(C)(C)NC(=O)NC(=O)CSc1nnc(COc2ccccc2Cl)o1,36*,3,3,-14,0
N#Cc1ccc(/C=C2\CC3(OC(=O)c4ccc(Cl)cc4)CCCN2C3)cc1 (stereo unspecified),.,.,-5,-3,.
CCN(CC)S(=O)(=O)c1cccc(C(=O)N/N=C/c2cc(OC)c(O)c(OC)c2)c1,0,-7,-1,6,2
Clc1ccc(CN2CCN(N=Cc3ccncc3)CC2)cc1,.,.,-3,3,.
Cc1ccc(-c2cc(-c3ccccc3Cl)c(C#N)c(N)n2)o1,1,-24,22*,1,-15
C#CCNC(=O)C[C@@H]1C[C@@](CCC(=O)OCC)(C(=O)OCC)C2=CCCCN2C1=O,.,.,6,5,.
COC1=C(Br)C(=O)c2nc(C)ccc2C1=O,.,18,28*,25*,.
CC(C)c1onc(C(=O)NC2CCCCC2)c1[N+](=O)[O-],37*,-1,-2,6,6
COc1ccc2c(c1)CCc1c(C(=O)N(C)c3ccccc3)noc1-2,-20,0,-2,2,0
CN(C)c1ccc(C(=O)c2ccc(O)cc2O)cc1,7,3,-5,-2,-4
COC(=O)C1=C(C)N(Cc2ccco2)C(=O)/C1=C\c1ccc([N+](=O)[O-])cc1,12,-116,24*,-3,-2
CCc1cc[n+](C(C(=S)Nc2cccc(C)c2)=C([O-])c2ccc(C)c([N+](=O)[O-])c2)cc1,.,5,20,-8,.
Cc1ccc([C@H]2C(C#N)=C(N)Oc3cc(C)oc(=O)c32)o1,-2,-5,22*,9,-1
CC(CC(=O)O)Nc1ccccc1O (stereo unspecified),48*,-3,23*,7,-5
COc1ccc(CCNC(=O)/C=C/c2ccco2)cc1OC,8,-19,23*,4,2
SMILES,GSTO1 inh,E coli Lon inh,PRMT1 FP inh,TDP2 absorb,PAD4 inh
CC(=O)n1cc(N(C(=O)CCl)c2ccc([N+](=O)[O-])cc2)c2ccccc21,75*,1,4,18,19*
CC[C@]12c3[nH]c4cc(-c5ccco5)ccc4c3CCN1C(=O)[C@@H](CC(=O)NC/C=C(\C)CCC=C(C)C)C[C@@H]2C(=O)N1CCN(C(=O)c2ccco2)CC1,.,-11,.,.,2
Cc1nc2sc(C(c3ccco3)N3CCN(c4ccccc4)CC3)c(O)n2n1 (stereo unspecified),1,-13,7,-8,-2
CCOC(=O)NNc1ccc2nonc2c1[N+](=O)[O-],89*,.,.,.,51*
COc1ccc(N2CC(C(=O)Nc3nnc(SCCC4OCCO4)s3)CC2=O)cc1 (stereo unspecified),12,8,9,10,3
COc1cc2c(cc1NC(=S)Nc1cccc(C)c1)oc1ccccc12,36*,0,-1,-3,4
O=C(O)CCN1C(=O)/C(=C/c2ccc(F)cc2F)SC1=S,.,.,13,6,.
O=c1oc2cc(O)c(Cl)cc2c2ccccc12,-2,-2,2,-5,1
Cc1ccc(C)c(OCCC(=O)OCC(=O)Nc2cccnc2Cl)c1,5,-2,-1,-19,1
Nc1sc2c(c1C(=O)NCCc1ccccc1)CCCC2,.,.,36*,13,.
O=C(N/N=C/c1ccc(O)c(O)c1)N/N=C/c1ccc(O)c(O)c1,.,-3,24*,-7,.
CCN(CC)c1cc2nonc2c2nonc12,3,-1,3,-9,-1
CCOC(=O)C(N)CSC1CC(=O)N(CCc2ccccc2)C1=O (stereo unspecified),-4,-7,22*,4,-6
CCN(CC(=O)Nc1c(F)cccc1F)C(=O)C1CCN(c2ncnc3sc(C)c(C)c23)CC1,-13,-10,1,1,-2
N=C1/C(=C\c2ccc(-c3cccc(C(=O)O)c3)o2)C(=O)N=C2SC=C(c3ccccc3)N12,-43,-65,22*,8,-18
CCN(CC)c1ccc(C=Nc2ccc(C)cc2C)c(O)c1,6,1,1,-5,-1
Cc1ccc(C(=O)c2coc3c2C(=O)C(=O)c2ccccc2-3)cc1,20,-5,0,22,3
CN(C(=O)[C@@H](C1CC1)[C@@H](O)c1ccc2ccccc2c1)c1ccccc1,.,.,-5,-4,.
CC(C)(C)c1ccc(-c2nnc3sc(-c4ccccn4)nn23)cc1,-7,1,22*,4,-1
CC(=O)n1cc(N(C(=O)CCl)c2ccccc2)c2ccccc21,77*,-8,12,-1,13
Cn1c(N2CCCCC2)nc2c1c(=O)[nH]c(=O)n2C,1,2,0,10,-1
CCOC(=O)C[n+]1c(C)sc2ccc(OC)cc21,5,-11,.,.,18*
Cc1ccc(NC(=S)NNc2ccc(C(=O)O)cc2[N+](=O)[O-])cc1C,36*,8,2,-9,1
Cc1c(NC(=O)C(C)OC(=O)c2cccc([N+](=O)[O-])c2)c(=O)n(-c2ccccc2)n1C (stereo unspecified),-2,-3,1,-5,-4
Nc1cc(Cl)ccc1CN1C(=O)c2ccccc2C1=O,.,-4,.,.,.
Cc1cccc(C(=O)N=c2c(C#N)cc3c(=O)n4cccc(C)c4nc3n2Cc2ccco2)c1,-4,-17,25*!,-10,3
